{"data": "Measured values of several laboratories", "read-out": "enzyme activity", "mode": "inhibitor", "IGF1R": "Insulin-like growth factor 1 receptor (IGF1R, Homo sapiens, UniProt P08069)", "IGF1R phosphorylated": "Insulin-like growth factor 1 receptor, phosphorylated (IGF1R, Homo sapiens, UniProt P08069)", "note": "Protocols differ between the studies behind these lines."}
{"Compound": "Cc1cnc(NC2CCOCC2)nc1-n1cnc(C(=O)NC(CN)c2cc(F)cc(Cl)c2)c1 (stereo not shown)", "target": "IGF1R", "test": "radiometric", "setting": "1 µM", "remaining activity [%]": 103}
{"Compound": "Cc1sc(C(=O)NC2COC2)cc1-n1cc(NC(=O)Nc2c(F)cccc2Cl)cn1", "target": "IGF1R", "setting": "10 µM", "remaining activity [%]": 102}
{"Compound": "CC(C)(C)c1nc2c(s1)c1nc(N)ncc1c1ccc(NS(=O)(=O)c3c(F)cccc3F)c(F)c12", "target": "IGF1R", "test": "radiometric", "setting": "1 µM", "remaining activity [%]": 100}
{"Compound": "CCN(CC)c1ccc(C2=NNC(=O)CC2C)cc1[N+](=O)[O-] (stereo not shown)", "target": "IGF1R", "setting": "10 µM", "remaining activity [%]": 86}
{"Compound": "CCN(CC)CCNC(=O)c1c(C)[nH]c(/C=C2\\C(=O)Nc3ccc(F)cc32)c1C", "target": "IGF1R", "setting": "1 µM", "remaining activity [%]": 67}
{"Compound": "Oc1cccc(-c2nc(N3CCOCC3)c3oc4ncccc4c3n2)c1", "target": "IGF1R", "setting": "10 µM", "remaining activity [%]": 54}
{"Compound": "Cc1[nH]c(/C=C2\\C(=O)Nc3ccc(F)cc32)c(C)c1C(=O)N[C@H]1CCN(C(=O)N(C)C)C1", "target": "IGF1R", "setting": "1 µM", "remaining activity [%]": 106}
{"Compound": "COc1cc(Nc2cnc(C#N)c(O[C@H](C)CN(C)C)n2)ncc1-c1cnn(C)c1", "target": "IGF1R", "test": "radiometric", "setting": "10 µM", "remaining activity [%]": 73}
{"Compound": "Cn1c(=O)n(-c2ccc(C(C)(C)C#N)cc2)c2c3cc(-c4cnc5ccccc5c4)ccc3ncc21", "target": "IGF1R", "setting": "10 µM", "remaining activity [%]": 72}
{"Compound": "O=C(Nc1cnn(-c2csc(C(=O)NC3COC3)c2)c1)Nc1ccccc1Cl", "target": "IGF1R", "setting": "5 µM", "remaining activity [%]": 95.8}
{"Compound": "Nc1nc(NC2CCCCC2)sc1C(=O)c1ccccc1", "target": "IGF1R", "setting": "10 µM", "remaining activity [%]": 80}
{"Compound": "CCCOc1ccc(OC)c(F)c1C(=O)c1ccc(C(=O)N[C@@H]2CNC[C@H]2NC(=O)c2ccc3[nH]ncc3c2)cc1", "target": "IGF1R phosphorylated", "setting": "10 µM", "remaining activity [%]": 76}
{"Compound": "COc1cc(Cl)c(C(=O)N[C@@H](CN[C@H]2CC[C@@H](N)CC2)Cc2ccc(C#N)cc2)cc1-c1ccc(CN[C@H](C)c2ccc(C)cc2)o1", "target": "IGF1R phosphorylated", "setting": "1 µM", "remaining activity [%]": 117}
